Data taken from ChEMBL document CHEMBL4350961, “Discovery of Pyrrolo[3,2- d]pyrimidin-4-one Derivatives as a New Class of Potent and Cell-Active Inhibitors of P300/CBP-Associated Factor Bromodomain” (J Med Chem, 2019).
Calls of active or inactive are those of the source. The calls are words filed in the database; no cut-off is given here.

Experiments:
[1] = target: Tyrosine-protein kinase FRK (Homo sapiens) (UniProt P42685); assay: Inhibition of human PTK5 (218 to end residues) using GGEEEEYFELVKKKK as substrate measured after 40 mins in presence of [gamma33P]ATP by scintillation counting method
Outline: (§1)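 Kinase panel of 422 kinases screened by Eurofins KinaseProfiler at a single test-compound concentration of 10 µM.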

[2] = target: Tyrosine-protein kinase Yes (Homo sapiens) (UniProt P07947); assay: Inhibition of recombinant full-length human Yes at 10 uM using poly(Glu, Tyr) 4:1 as substrate measured after 40 mins in presence of [gamma33P]ATP by scintillation counting method
[3] = target: Histone acetyltransferase KAT2A (Homo sapiens, UniProt Q92830); assay: Binding affinity to human N-terminal His-tagged GCN5 assessed as change in melting temperature at 10 uM by SYPRO orange dye-based fluorescence assay
Outline: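 Thermal shift with His-tagged human bromodomain at 2 μM final in 10 mM HEPES pH 7.5, 500 mM NaCl. Compound at 10 μM final with 0.1% DMSO; SYPRO Orange at 1:1000. Equilibrated 3 min at 25 °C, then heated from 25 to 95 °C at 1 °C/min. Melting temperature shift taken from fluorescence; at least duplicate.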

[4] = target: Protein kinase C epsilon type (Homo sapiens) (UniProt Q02156); assay: Inhibition of recombinant human PKCepsilon (2 to end residues) at 10 uM using ERMRPRKRQGSVRRRV as substrate measured after 40 mins in presence of [gamma33P]ATP by scintillation counting method
[5] = target: Ephrin type-A receptor 5 (Homo sapiens) (UniProt P54756); assay: Inhibition of recombinant human EphA5 (655 to 956 residues) at 10 uM using poly(Glu, Tyr) 4:1 as substrate measured after 40 mins in presence of [gamma33P]ATP by scintillation counting method
[6] = target: Fibroblast growth factor receptor 1 (Homo sapiens) (UniProt P11362); assay: Inhibition of recombinant human FGFR1 (456 to 765 residues) at 10 uM using KKKSPGEYVNIEFG as substrate measured after 40 mins in presence of [gamma33P]ATP by scintillation counting method
[7] = system: Fibroblast growth factor receptor 2 (Homo sapiens), P21802 [N549H]; assay: Inhibition of recombinant human FGFR2 N549H mutant (456 to 770 residues) at 10 uM using GGEEEEYFELVKKKK as substrate measured after 40 mins in presence of [gamma33P]ATP by scintillation counting method
[8] = system: SNF-related serine/threonine-protein kinase (Homo sapiens), Q9NRH2 [UNDEFINED MUTATION]; assay: Inhibition of human SNRK E97G/P116A mutant (65 to 409 residues) using KKLRRTLSFAEPG as substrate measured after 40 mins in presence of [gamma33P]ATP by scintillation counting method; outline: as §1
[9] = target: Serine/threonine-protein kinase pim-1 (Homo sapiens) (UniProt P11309); assay: Inhibition of recombinant full-length human Pim1 at 10 uM using KKRNRTLTV as substrate measured after 40 mins in presence of [gamma33P]ATP by scintillation counting method
Homo sapiens = species on record: Homo sapiens; assay: Inhibition of recombinant human PRAK R291E mutant at 10 uM using KKLRRTLSVA as substrate measured after 40 mins in presence of [gamma33P]ATP by scintillation counting method
[10] = target: cGMP-dependent protein kinase 1 (Homo sapiens) (UniProt Q13976); assay: Inhibition of recombinant full-length human PKG1alpha at 10 uM using RRRLSFAEPG as substrate measured after 40 mins in presence of [gamma33P]ATP by scintillation counting method
[11] = target: Serine/threonine-protein kinase TAO2 (Homo sapiens) (UniProt Q9UL54); assay: Inhibition of human TAO2 (1 to 320 residues) using myelin basic protein as substrate measured after 40 mins in presence of [gamma33P]ATP by scintillation counting method
[12] = target: Ribosomal protein S6 kinase alpha-1 (Homo sapiens) (UniProt Q15418); assay: Inhibition of recombinant full-length human Rsk1 at 10 uM using KKKNRTLSVA as substrate measured after 40 mins in presence of [gamma33P]ATP by scintillation counting method
[13] = target: Rhodopsin kinase GRK7 (Homo sapiens) (UniProt Q8WTQ7); assay: Inhibition of recombinant full-length human GRK7 at 10 uM using casein as substrate measured after 40 mins in presence of [gamma33P]ATP by scintillation counting method
[14] = target: G protein-coupled receptor kinase 3 (Homo sapiens) (UniProt P35626); assay: Inhibition of recombinant full-length human GRK3 at 10 uM using casein as substrate measured after 40 mins in presence of [gamma33P]ATP by scintillation counting method
[15] = target: Mitogen-activated protein kinase kinase kinase 2 (Homo sapiens) (UniProt Q9Y2U5); assay: Inhibition of recombinant full-length human MEKK2 at 10 uM using myelin basic protein as substrate measured after 40 mins in presence of [gamma33P]ATP by scintillation counting method
[16] = target: AP2-associated protein kinase 1 (Homo sapiens) (UniProt Q2M2I8); assay: Inhibition of human AAK1 at 10 uM using peptide substrate measured after 120 mins in presence of [gamma33P]ATP by scintillation counting method; outline: as §1
[17] = system: Eukaryotic elongation factor 2 kinase (Homo sapiens), O00418 [H23R]; assay: Inhibition of recombinant human EEF2K H23R mutant (2 to end residues) at 10 uM using RKKFGESEKTKTKEFL as substrate measured after 40 mins in presence of [gamma33P]ATP by scintillation counting method
[18] = system: Tyrosine-protein kinase ABL1 (Homo sapiens), P00519 [Q252H]; assay: Inhibition of recombinant human ABL Q252H mutant (27 to end residues) at 10 uM using EAIYAAPFAKKK as substrate measured after 40 mins in presence of [gamma33P]ATP by scintillation counting method
[19] = target: Serine/threonine-protein kinase mTOR (Homo sapiens) (UniProt P42345); assay: Inhibition of recombinant full-length human mTOR at 10 uM measured after 40 mins in presence of [gamma33P]ATP by scintillation counting method
[20] = target: Dual specificity tyrosine-phosphorylation-regulated kinase 1A (Homo sapiens) (UniProt Q13627); assay: Inhibition of recombinant full-length human DYRK1A at 10 uM using RRRFRPASPLRGPPK as substrate measured after 40 mins in presence of [gamma33P]ATP by scintillation counting method
[21] = target: Dual specificity protein kinase CLK4 (Homo sapiens) (UniProt Q9HAZ1); assay: Inhibition of recombinant human CLK4 (128 to end residues) at 10 uM using YRRAAVPPSPSLSRHSSPHQS(p)EDEEE as substrate measured after 40 mins in presence of [gamma33P]ATP by scintillation counting method
[22] = target: Tyrosine-protein kinase ABL1 (Homo sapiens) (UniProt P00519); assay: Inhibition of recombinant human ABL (27 to end residues) at 10 uM using EAIYAAPFAKKK as substrate measured after 40 mins in presence of [gamma33P]ATP by scintillation counting method

Tyrosine-protein kinase FRK (Homo sapiens), sequence (P42685 whole entry): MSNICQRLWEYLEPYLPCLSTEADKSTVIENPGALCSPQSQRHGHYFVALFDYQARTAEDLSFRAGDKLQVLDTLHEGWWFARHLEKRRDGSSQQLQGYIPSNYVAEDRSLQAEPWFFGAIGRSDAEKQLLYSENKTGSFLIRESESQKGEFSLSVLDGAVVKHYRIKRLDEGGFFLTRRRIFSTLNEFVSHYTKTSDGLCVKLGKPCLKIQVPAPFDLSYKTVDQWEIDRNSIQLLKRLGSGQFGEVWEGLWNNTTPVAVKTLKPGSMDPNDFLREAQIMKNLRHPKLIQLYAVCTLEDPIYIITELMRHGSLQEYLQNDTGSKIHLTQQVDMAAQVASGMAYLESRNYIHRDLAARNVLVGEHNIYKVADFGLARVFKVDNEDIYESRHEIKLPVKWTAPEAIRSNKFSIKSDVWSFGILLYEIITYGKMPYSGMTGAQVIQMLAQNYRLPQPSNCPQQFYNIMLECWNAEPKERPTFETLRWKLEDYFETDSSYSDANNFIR
Dual specificity protein kinase CLK4 (Homo sapiens), sequence (Q9HAZ1 whole entry, looked up): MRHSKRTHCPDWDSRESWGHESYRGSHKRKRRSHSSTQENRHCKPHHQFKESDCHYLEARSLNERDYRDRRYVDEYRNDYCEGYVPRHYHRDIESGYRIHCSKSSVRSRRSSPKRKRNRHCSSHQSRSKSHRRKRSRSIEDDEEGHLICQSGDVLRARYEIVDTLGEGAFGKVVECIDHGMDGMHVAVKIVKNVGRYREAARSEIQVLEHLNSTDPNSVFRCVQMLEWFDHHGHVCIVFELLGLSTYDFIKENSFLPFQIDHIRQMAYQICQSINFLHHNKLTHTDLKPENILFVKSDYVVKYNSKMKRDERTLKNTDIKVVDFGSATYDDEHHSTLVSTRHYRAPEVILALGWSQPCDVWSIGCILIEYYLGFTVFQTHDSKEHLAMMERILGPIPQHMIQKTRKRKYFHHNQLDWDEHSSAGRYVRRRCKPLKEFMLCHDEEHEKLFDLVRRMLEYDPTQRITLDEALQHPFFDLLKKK
Protein kinase C epsilon type (Homo sapiens), sequence (Q02156 whole entry, looked up, the tested form may be a part): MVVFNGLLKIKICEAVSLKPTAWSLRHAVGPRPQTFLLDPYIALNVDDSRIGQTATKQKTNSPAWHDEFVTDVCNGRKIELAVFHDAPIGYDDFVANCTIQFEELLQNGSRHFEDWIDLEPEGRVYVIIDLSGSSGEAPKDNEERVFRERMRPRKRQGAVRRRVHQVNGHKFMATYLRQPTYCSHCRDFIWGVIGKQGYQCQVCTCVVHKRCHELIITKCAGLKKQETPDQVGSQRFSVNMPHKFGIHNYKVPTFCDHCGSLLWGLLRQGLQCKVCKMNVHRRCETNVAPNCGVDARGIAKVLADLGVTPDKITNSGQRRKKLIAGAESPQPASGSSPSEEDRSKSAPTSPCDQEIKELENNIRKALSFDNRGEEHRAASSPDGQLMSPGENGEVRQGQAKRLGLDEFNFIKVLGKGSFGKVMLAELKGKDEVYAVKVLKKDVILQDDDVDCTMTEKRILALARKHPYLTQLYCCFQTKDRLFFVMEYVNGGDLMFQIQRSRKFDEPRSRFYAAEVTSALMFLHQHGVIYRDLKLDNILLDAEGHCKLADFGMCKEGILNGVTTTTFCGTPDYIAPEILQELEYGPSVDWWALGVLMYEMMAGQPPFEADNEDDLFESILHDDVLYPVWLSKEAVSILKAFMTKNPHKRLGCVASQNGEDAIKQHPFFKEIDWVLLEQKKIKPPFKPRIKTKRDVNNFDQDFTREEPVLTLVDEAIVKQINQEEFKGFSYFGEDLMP
Ribosomal protein S6 kinase alpha-1 (Homo sapiens), sequence (Q15418 whole entry): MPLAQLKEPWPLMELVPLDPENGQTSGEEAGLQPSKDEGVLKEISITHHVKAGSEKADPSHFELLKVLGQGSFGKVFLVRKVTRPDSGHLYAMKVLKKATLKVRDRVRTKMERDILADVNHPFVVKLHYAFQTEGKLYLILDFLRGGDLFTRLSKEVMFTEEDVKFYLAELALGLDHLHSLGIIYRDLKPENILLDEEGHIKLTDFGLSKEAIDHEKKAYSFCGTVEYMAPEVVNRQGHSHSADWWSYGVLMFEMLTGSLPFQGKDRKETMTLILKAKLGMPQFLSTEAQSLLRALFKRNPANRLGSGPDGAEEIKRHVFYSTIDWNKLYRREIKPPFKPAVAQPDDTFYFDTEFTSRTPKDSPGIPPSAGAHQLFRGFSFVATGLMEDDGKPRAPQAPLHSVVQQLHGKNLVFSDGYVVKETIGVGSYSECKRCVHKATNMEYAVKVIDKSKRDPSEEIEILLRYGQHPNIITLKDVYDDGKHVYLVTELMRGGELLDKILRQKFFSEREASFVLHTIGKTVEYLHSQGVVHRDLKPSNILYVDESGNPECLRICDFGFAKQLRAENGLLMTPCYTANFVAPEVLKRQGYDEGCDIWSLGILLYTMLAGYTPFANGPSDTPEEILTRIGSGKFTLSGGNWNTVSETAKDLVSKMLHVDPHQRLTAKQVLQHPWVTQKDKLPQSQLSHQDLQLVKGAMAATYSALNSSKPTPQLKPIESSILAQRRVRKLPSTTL
G protein-coupled receptor kinase 3 (Homo sapiens), sequence (P35626 whole entry): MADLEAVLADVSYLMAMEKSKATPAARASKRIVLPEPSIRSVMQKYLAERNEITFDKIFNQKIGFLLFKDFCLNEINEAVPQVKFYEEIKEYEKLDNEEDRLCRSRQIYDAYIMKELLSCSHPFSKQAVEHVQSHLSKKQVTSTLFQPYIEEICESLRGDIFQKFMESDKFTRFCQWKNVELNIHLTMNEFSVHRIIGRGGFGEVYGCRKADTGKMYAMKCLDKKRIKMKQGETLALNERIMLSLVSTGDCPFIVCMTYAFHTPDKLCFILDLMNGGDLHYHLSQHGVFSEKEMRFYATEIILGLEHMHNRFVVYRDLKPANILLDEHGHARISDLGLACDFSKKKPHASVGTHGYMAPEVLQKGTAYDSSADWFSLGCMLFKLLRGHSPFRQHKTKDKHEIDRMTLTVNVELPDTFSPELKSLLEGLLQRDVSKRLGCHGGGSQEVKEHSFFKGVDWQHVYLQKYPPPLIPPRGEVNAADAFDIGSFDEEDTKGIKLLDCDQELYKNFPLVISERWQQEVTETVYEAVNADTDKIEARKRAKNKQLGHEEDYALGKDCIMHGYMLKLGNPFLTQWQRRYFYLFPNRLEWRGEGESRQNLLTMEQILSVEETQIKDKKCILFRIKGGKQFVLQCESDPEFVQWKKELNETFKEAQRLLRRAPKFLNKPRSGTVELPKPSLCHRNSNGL
Ephrin type-A receptor 5 (Homo sapiens), sequence (P54756 whole entry, the tested form may be a part): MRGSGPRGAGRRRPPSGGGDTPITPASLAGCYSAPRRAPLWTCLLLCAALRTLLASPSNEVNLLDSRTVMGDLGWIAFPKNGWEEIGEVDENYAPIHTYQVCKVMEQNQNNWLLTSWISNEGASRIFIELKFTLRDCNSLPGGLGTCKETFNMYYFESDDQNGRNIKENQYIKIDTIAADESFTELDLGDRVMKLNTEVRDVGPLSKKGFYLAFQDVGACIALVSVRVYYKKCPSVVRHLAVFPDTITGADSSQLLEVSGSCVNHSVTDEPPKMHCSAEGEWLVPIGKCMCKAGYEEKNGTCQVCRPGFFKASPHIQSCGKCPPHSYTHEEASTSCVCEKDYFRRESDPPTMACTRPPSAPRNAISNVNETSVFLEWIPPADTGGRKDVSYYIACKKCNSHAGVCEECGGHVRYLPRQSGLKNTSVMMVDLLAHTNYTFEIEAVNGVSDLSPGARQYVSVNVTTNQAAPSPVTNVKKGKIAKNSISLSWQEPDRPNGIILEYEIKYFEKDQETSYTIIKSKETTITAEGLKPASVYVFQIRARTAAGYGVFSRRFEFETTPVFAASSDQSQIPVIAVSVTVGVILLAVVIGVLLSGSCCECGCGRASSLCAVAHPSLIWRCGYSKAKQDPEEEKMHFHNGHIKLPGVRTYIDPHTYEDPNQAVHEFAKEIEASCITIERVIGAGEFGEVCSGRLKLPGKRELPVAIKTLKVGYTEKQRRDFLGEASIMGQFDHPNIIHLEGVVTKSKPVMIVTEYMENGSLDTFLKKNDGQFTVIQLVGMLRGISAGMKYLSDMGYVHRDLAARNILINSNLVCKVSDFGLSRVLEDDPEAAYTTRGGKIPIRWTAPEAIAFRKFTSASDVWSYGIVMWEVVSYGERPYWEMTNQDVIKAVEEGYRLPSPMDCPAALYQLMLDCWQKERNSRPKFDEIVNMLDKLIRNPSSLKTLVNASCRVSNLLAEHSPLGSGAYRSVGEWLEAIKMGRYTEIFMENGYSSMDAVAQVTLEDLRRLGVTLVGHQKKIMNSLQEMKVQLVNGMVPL
Fibroblast growth factor receptor 1 (Homo sapiens), sequence (P11362 22-822 limits assumed): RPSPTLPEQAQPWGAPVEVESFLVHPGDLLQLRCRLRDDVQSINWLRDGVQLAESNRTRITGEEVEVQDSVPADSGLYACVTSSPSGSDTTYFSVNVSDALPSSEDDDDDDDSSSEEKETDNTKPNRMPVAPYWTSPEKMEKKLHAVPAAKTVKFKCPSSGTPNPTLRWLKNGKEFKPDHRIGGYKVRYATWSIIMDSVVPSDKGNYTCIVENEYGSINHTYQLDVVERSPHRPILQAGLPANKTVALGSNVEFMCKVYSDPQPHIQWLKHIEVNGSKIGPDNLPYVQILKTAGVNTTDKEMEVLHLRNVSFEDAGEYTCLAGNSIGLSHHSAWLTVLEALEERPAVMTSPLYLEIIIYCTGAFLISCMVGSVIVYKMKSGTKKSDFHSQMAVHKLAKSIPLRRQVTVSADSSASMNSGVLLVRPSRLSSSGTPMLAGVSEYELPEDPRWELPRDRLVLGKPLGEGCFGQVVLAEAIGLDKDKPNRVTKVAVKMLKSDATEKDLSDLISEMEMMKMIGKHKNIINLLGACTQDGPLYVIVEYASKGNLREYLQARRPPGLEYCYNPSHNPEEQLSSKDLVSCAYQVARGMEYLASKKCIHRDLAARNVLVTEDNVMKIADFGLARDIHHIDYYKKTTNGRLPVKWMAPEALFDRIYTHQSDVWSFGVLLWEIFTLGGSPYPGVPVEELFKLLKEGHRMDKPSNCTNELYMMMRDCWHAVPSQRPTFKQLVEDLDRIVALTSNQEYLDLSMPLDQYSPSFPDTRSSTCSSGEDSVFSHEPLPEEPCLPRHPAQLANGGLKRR

Structure (SMILES): CN1C[C@H](Nc2nc3cc[nH]c3c(=O)n2C)C[C@H](c2ccc3c(c2)OCCO3)C1
- inhibition [1]: inactive
- inhibition [2]: inactive
- ΔTm [3]: 7.3 °C
- inhibition [4]: inactive
- inhibition [5]: inactive
- inhibition [6]: inactive
- inhibition [7]: inactive
- inhibition [8]: inactive
- inhibition [9]: inactive
- inhibition (Homo sapiens): inactive
- inhibition [10]: inactive
- inhibition [11]: inactive
- inhibition [12]: inactive
- inhibition [13]: inactive
- inhibition [14]: inactive
- inhibition [15]: inactive
- inhibition [16]: inactive
- inhibition [17]: inactive
- inhibition [18]: inactive
- inhibition [19]: inactive
- inhibition [20]: inactive
- inhibition [21]: inactive
- inhibition [22]: inactive
